Reference: ChEMBL document CHEMBL1777792, “Synthesis and evaluation of indole-based new scaffolds for antimicrobial activities--identification of promising candidates” (Bioorg Med Chem Lett, 2011)

How the values were obtained:
Candida albicans [1] = assay: Antifungal activity against Candida albicans in yeast extract-peptone-glucose medium at 250 ug/ml after 48 hrs by disc diffusion assay; assay type: functional; settings: read-out: DIZ
Procedure, shortened: (§1)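 C. albicans cells at a set number were spread on YEPD agar, either plain or containing the cell-wall disruptant named in the line (SDS, Congo red or calcofluor white). Compound solution, or the reference solvent as control, was spotted onto 0.5 cm discs placed on the lawn. Plates were incubated at 30 °C and the inhibition zone diameter was measured.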

Candida albicans [2] = assay: Antifungal activity against Candida albicans in yeast extract-peptone-glucose medium at 250 ug/ml after 48 hrs by disc diffusion assay in presence of 100 ug/ml of calcofluor white; assay type: functional; procedure, shortened: as §1
Candida albicans [3] = assay: Antifungal activity against Candida albicans in yeast extract-peptone-glucose medium at 250 ug/ml after 48 hrs by disc diffusion assay in presence of 150 ug/ml of congo red; assay type: functional; procedure, shortened: as §1
Candida albicans [4] = assay: Antifungal activity against Candida albicans in yeast extract-peptone-glucose medium at 250 ug/ml after 48 hrs by disc diffusion assay in presence of 0.01% of sodium dodecylsulphate; assay type: functional; settings: read-out: DIZ; procedure, shortened: as §1
Escherichia coli [5] = assay: Antibacterial activity against Escherichia coli harboring ampicillin-resistance gene encoding plasmid at 333 ug/ml after 24 hrs by disc diffusion assay; assay type: functional; settings: read-out: DIZ
Procedure, shortened: (§2)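 Disc diffusion used an E. coli strain carrying a plasmid that encodes an ampicillin-resistance gene. Inhibition zone diameters were recorded and compared against the corresponding solvent controls.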

Candida albicans [6] = assay: Antifungal activity against Candida albicans in yeast extract-peptone-glucose medium at 250 ug/ml after 48 hrs by disc diffusion assay in presence of rhodamine 6G
Escherichia coli [7] = assay: Antibacterial activity against Escherichia coli harboring ampicillin-resistance gene encoding plasmid at 250 ug/ml after 24 hrs by disc diffusion assay; assay type: functional; settings: read-out: DIZ; procedure, shortened: as §2
Candida albicans [8] = assay: Antifungal activity against Candida albicans in yeast extract-peptone-glucose medium at 300 ug/ml after 48 hrs by disc diffusion assay; assay type: functional; settings: read-out: DIZ; procedure, shortened: as §1
Escherichia coli [9] = assay: Antibacterial activity against Escherichia coli harboring ampicillin-resistance gene encoding plasmid at 500 ug/ml after 24 hrs by disc diffusion assay; assay type: functional; settings: read-out: DIZ; procedure, shortened: as §2
Candida albicans [10] = assay: Antifungal activity against Candida albicans in yeast extract-peptone-glucose medium at 500 ug/ml after 48 hrs by disc diffusion assay; assay type: functional; settings: read-out: DIZ
Procedure, shortened: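 Solid-phase assay on YEPD agar spread with a set number of C. albicans cells. Compound solution and reference solvent spotted onto 0.5 cm discs. Plates incubated at 30 °C, and inhibition zone diameter measured against solvent control.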

Candida albicans [11] = assay: Antifungal activity against Candida albicans in yeast extract-peptone-glucose medium at 500 ug/ml after 48 hrs by disc diffusion assay in presence of 100 ug/ml of calcofluor white; assay type: functional
Procedure, shortened: (§3)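 Disc diffusion on YEPD agar containing a cell-wall-disrupting agent (SDS, Congo red or calcofluor white) and spread with a set number of C. albicans cells. Compound and reference solvent spotted on 0.5 cm discs. Incubated at 30 °C, then inhibition zone diameter measured against solvent.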

Candida albicans [12] = assay: Antifungal activity against Candida albicans in yeast extract-peptone-glucose medium at 500 ug/ml after 48 hrs by disc diffusion assay in presence of 150 ug/ml of congo red; assay type: functional; procedure, shortened: as §3
Candida albicans [13] = assay: Antifungal activity against Candida albicans in yeast extract-peptone-glucose medium at 500 ug/ml after 48 hrs by disc diffusion assay in presence of 0.01% of sodium dodecylsulphate; assay type: functional; settings: read-out: DIZ; procedure, shortened: as §3
Candida albicans [14] = assay: Antifungal activity against Candida albicans in yeast extract-peptone-glucose medium at 500 ug/ml after 48 hrs by disc diffusion assay in presence of rhodamine 6G
Candida albicans [15] = assay: Antifungal activity against Candida albicans in yeast extract-peptone-glucose medium at 375 ug/ml after 48 hrs by disc diffusion assay; assay type: functional; settings: read-out: DIZ; procedure, shortened: as §1
Candida albicans [16] = assay: Antifungal activity against Candida albicans in yeast extract-peptone-glucose medium at 375 ug/ml after 48 hrs by disc diffusion assay in presence of 100 ug/ml of calcofluor white; assay type: functional; procedure, shortened: as §1
Candida albicans [17] = assay: Antifungal activity against Candida albicans in yeast extract-peptone-glucose medium at 375 ug/ml after 48 hrs by disc diffusion assay in presence of 150 ug/ml of congo red; assay type: functional; procedure, shortened: as §1
Candida albicans [18] = assay: Antifungal activity against Candida albicans in yeast extract-peptone-glucose medium at 375 ug/ml after 48 hrs by disc diffusion assay in presence of 0.01% of sodium dodecylsulphate; assay type: functional; settings: read-out: DIZ; procedure, shortened: as §1
Candida albicans [19] = assay: Antifungal activity against Candida albicans in synthetic dextrose minimal medium after 48 hrs by ELISA based serial dilution method
Candida albicans [20] = assay: Antifungal activity against Candida albicans in yeast extract-peptone-glucose medium at 375 ug/ml after 48 hrs by disc diffusion assay in presence of rhodamine 6G
Candida albicans [21] = assay: Antifungal activity against Candida albicans in yeast extract-peptone-glucose medium at 150 ug/ml after 48 hrs by disc diffusion assay; assay type: functional; settings: read-out: DIZ; procedure, shortened: as §1
Candida albicans [22] = assay: Antifungal activity against Candida albicans in yeast extract-peptone-glucose medium at 150 ug/ml after 48 hrs by disc diffusion assay in presence of 100 ug/ml of calcofluor white; assay type: functional; procedure, shortened: as §1
Candida albicans [23] = assay: Antifungal activity against Candida albicans in yeast extract-peptone-glucose medium at 150 ug/ml after 48 hrs by disc diffusion assay in presence of 150 ug/ml of congo red; assay type: functional; settings: read-out: DIZ; procedure, shortened: as §1
Candida albicans [24] = assay: Antifungal activity against Candida albicans in yeast extract-peptone-glucose medium at 150 ug/ml after 48 hrs by disc diffusion assay in presence of 0.01% of sodium dodecylsulphate; assay type: functional; settings: read-out: DIZ; procedure, shortened: as §1
Escherichia coli [25] = assay: Antibacterial activity against Escherichia coli harboring ampicillin-resistance gene encoding plasmid at 300 ug/ml after 24 hrs by disc diffusion assay; assay type: functional; settings: read-out: DIZ; procedure, shortened: as §2

## O=C(C(=O)N1CCOCC1)c1cn(CCCCn2cc(C(=O)C(=O)N3CCOCC3)c3ccccc32)c2ccccc12
Candida albicans [1]
  zone of inhibition at 250 µg/mL: 6 mm
Candida albicans [2]
  diameter of the inhibition zone (DIZ): 7.5 mm
Candida albicans [3]
  diameter of the inhibition zone (DIZ): 5 mm
Candida albicans [4]
  zone of inhibition at 250 µg/mL: 7 mm
Escherichia coli [5]
  zone of inhibition at 333 µg/mL: 10 mm
Candida albicans [6]
  diameter of the inhibition zone (DIZ): 7.5 mm

## O=C(C(=O)N1CCOCC1)c1cn(Cc2ccc(Cn3cc(C(=O)C(=O)N4CCOCC4)c4ccccc43)cc2)c2ccccc12
Candida albicans [1]
  zone of inhibition at 250 µg/mL: 6.5 mm
Candida albicans [2]
  diameter of the inhibition zone (DIZ): 6 mm
Candida albicans [3]
  diameter of the inhibition zone (DIZ): 6 mm
Candida albicans [4]
  zone of inhibition at 250 µg/mL: 6.5 mm
Escherichia coli [7]
  zone of inhibition at 250 µg/mL: 10.5 mm
Candida albicans [6]
  diameter of the inhibition zone (DIZ): 6 mm

## Clc1ccc(COC(Cn2ccnc2)c2ccc(Cl)cc2Cl)c(Cl)c1 (centres undefined) [MICONAZOLE]
Candida albicans [8]
  zone of inhibition at 300 µg/mL: 12 mm

## O=C(C(=O)N1CCCCC1)c1cn(CCCn2cc(C(=O)C(=O)N3CCCCC3)c3cc(Br)ccc32)c2ccc(Br)cc12
Escherichia coli [9]
  zone of inhibition at 500 µg/mL: 9 mm
Candida albicans [10]
  zone of inhibition at 500 µg/mL: 6 mm
Candida albicans [11]
  diameter of the inhibition zone (DIZ): 6.5 mm
Candida albicans [12]
  diameter of the inhibition zone (DIZ): 9.5 mm
Candida albicans [13]
  zone of inhibition at 500 µg/mL: 8 mm
Candida albicans [14]
  diameter of the inhibition zone (DIZ): 7.5 mm

## O=C(C(=O)N1CCCC1)c1cn(CCCCn2cc(C(=O)C(=O)N3CCCC3)c3ccccc32)c2ccccc12
Candida albicans [15]
  zone of inhibition at 375 µg/mL: 7.5 mm
Candida albicans [16]
  diameter of the inhibition zone (DIZ): 7.5 mm
Candida albicans [17]
  diameter of the inhibition zone (DIZ): 8 mm
Candida albicans [18]
  zone of inhibition at 375 µg/mL: 8 mm
Escherichia coli [9]
  zone of inhibition at 500 µg/mL: 10.5 mm
Candida albicans [19]
  IC50: 78 µM
Candida albicans [20]
  diameter of the inhibition zone (DIZ): 7.5 mm

## O=C(C(=O)N1CCCCC1)c1cn(CCCCn2cc(C(=O)C(=O)N3CCCCC3)c3ccccc32)c2ccccc12
Candida albicans [21]
  zone of inhibition at 150 µg/mL: 6 mm
Candida albicans [22]
  diameter of the inhibition zone (DIZ): 6 mm
Candida albicans [23]
  zone of inhibition at 150 µg/mL: 6 mm
Candida albicans [24]
  zone of inhibition at 150 µg/mL: 6.5 mm
Escherichia coli [25]
  zone of inhibition at 300 µg/mL: 10.5 mm

## O=C(NCc1ccccc1)C(=O)c1cn(CCCn2cc(C(=O)C(=O)NCc3ccccc3)c3ccccc32)c2ccccc12
Candida albicans [1]
  zone of inhibition at 250 µg/mL: 9 mm
Candida albicans [2]
  diameter of the inhibition zone (DIZ): 7 mm
Candida albicans [3]
  diameter of the inhibition zone (DIZ): 8 mm
Candida albicans [4]
  zone of inhibition at 250 µg/mL: 8.5 mm
Escherichia coli [7]
  zone of inhibition at 250 µg/mL: 12 mm
Candida albicans [19]
  IC50: 121 µM
Candida albicans [6]
  diameter of the inhibition zone (DIZ): 7 mm

## OC(Cn1cncn1)(Cn1cncn1)c1ccc(F)cc1F [FLUCONAZOLE]
Candida albicans [8]
  zone of inhibition at 300 µg/mL: 15 mm
